This is an account of results in ChEMBL document CHEMBL4339237, “Bulbiferates A and B: Antibacterial Acetamidohydroxybenzoates from a Marine Proteobacterium, Microbulbifer sp” (2019).

For experiment [1], the system named is Escherichia coli. Briefly: Antibacterial activity against Escherichia coli ATCC 25922 by agar diffusion assay. Type of experiment: functional. (In agar diffusion tests the substance spreads into inoculated agar from a disc or well.)
Experiment [2] has as its system Escherichia coli. Description: Antibacterial activity against Escherichia coli ATCC 25922 incubated for 18 hrs by dilution antimicrobial susceptibility test. Type of experiment: functional. As to conditions: ATCC 25922, 18 h. In short, it runs like this: (§1)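 Broth dilution susceptibility method for aerobic bacteria in 96-well plates. Compounds dissolved in DMSO and serially diluted to 10 concentrations (0.5–256 μg/mL). Geneticin served as positive control for E. coli and vancomycin for MSSA. Tested in duplicate, with eight untreated media controls per plate. Incubated 18 h at 33 °C. MIC taken as lowest concentration preventing visible growth.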

Experiment [3] has as its system Staphylococcus aureus. Briefly: Antibacterial activity against methicillin-sensitive Staphylococcus aureus ATCC 25913 by agar diffusion assay. Type of experiment: functional.
Experiment [4] concerns Staphylococcus aureus. Briefly: Antibacterial activity against methicillin-sensitive Staphylococcus aureus ATCC 25913 incubated for 18 hrs by dilution antimicrobial susceptibility test. Type of experiment: functional. As to conditions: ATCC 25913, 18 h. In a few lines:
as §1

Experiment [5] deals with Staphylococcus aureus. Briefly: Antibacterial activity against methicillin-resistant Staphylococcus aureus ATCC 33591 by agar diffusion assay. Type of experiment: functional, organism-based.

Converted amounts (≈) assume the structure as drawn. The source made the active and inactive calls. No cut-off for these calls is given here.

`CCCCCCCCOC(=O)c1ccc(O)c(NC(C)=O)c1`: the “diameter of the inhibition zone (DIZ)” value with Escherichia coli [1] is “inactive”. In addition, the minimum inhibitory concentration (MIC) in the experiment on Escherichia coli [2] and against Staphylococcus aureus [4] was more than 200 µg/mL throughout. The “diameter of the inhibition zone (DIZ)” value with Staphylococcus aureus [3] turned out to be 5 mm.

For `CN[C@@H]1[C@@H](O)[C@@H](O[C@@H]2[C@@H](O)[C@H](O[C@H]3O[C@H]([C@H](C)O)[C@@H](O)[C@H](O)[C@H]3N)[C@@H](N)C[C@H]2N)OC[C@]1(C)O`, in the experiment on Escherichia coli [2], the MIC was found to be 0.25 µg/mL (≈ 0.503 µM).

With `CCCCCCCCCCCCCCOC(=O)c1ccc(O)c(NC(C)=O)c1`, the minimal inhibitory concentration (MIC) in the experiment with Escherichia coli [2] and in the experiment on Staphylococcus aureus [4] was more than 200 µg/mL each time.

For the compound `COC(=O)c1ccc(O)c(NC(C)=O)c1`, in the experiment on Escherichia coli [1], the “diameter of the inhibition zone (DIZ)” value was “inactive”. For the same compound, the MIC in the experiment on Escherichia coli [2] and against Staphylococcus aureus [4] was more than 200 µg/mL in each case. Moreover, the “diameter of the inhibition zone (DIZ)” value in the experiment with Staphylococcus aureus [3] is given as 7 mm.

Consider `CCCCCCCCCCOC(=O)c1ccc(O)c(NC(C)=O)c1`, for which the “diameter of the inhibition zone (DIZ)” value came to 6 mm in the experiment with Escherichia coli [1] and 10 mm in the experiment with Staphylococcus aureus [3]. The MIC with Escherichia coli [2] and against Staphylococcus aureus [4] was more than 200 µg/mL in each case. In the experiment on Staphylococcus aureus [5], the result was inactive.

With `CCCCCCCCCCCOC(=O)c1ccc(O)c(NC(C)=O)c1`, the “diameter of the inhibition zone (DIZ)” value in the experiment with Escherichia coli [1] and in the experiment on Staphylococcus aureus [3] was 5 mm throughout. Besides, the MIC against Escherichia coli [2] and in the experiment on Staphylococcus aureus [4] was more than 200 µg/mL in each case. Also, in the experiment on Staphylococcus aureus [5], the result was inactive.

What is called MIC is the least concentration at which growth counts as inhibited. Low values mean a more susceptible organism, high ones a less susceptible organism.
